Assay results taken from ChEMBL document CHEMBL4823323, “Monocyclic Nitro-heteroaryl Nitrones with Dual Mechanism of Activation: Synthesis and Antileishmanial Activity” (ACS Med Chem Lett, 2021).
Calls of active or inactive are those of the source. No cut-off for these calls is given here.

Tests used:
[1] = tested on: Leishmania donovani; assay: Antileishmanial activity against Leishmania donovani LdBOB derived from MHOM/SD/62/1 S-CL2D promastigotes overexpressing NTR2 incubated for 72 hrs by resazurin dye based assay; assay type: functional, organism-based
Procedure, shortened: (§1)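 IC50 is the mean ± standard error of three independent experiments, each run in triplicate.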

[2] = tested on: Leishmania donovani; assay: Antileishmanial activity against Leishmania donovani LdBOB derived from MHOM/SD/62/1 S-CL2D promastigotes overexpressing NTR1 incubated for 72 hrs by resazurin dye based assay; assay type: functional, organism-based; procedure, shortened: as §1
[3] = tested on: Leishmania donovani; assay: Antileishmanial activity against wild type Leishmania donovani promastigotes incubated for 72 hrs by resazurin dye based assay; assay type: functional, organism-based; procedure, shortened: as §1
[4] = tested on: Leishmania amazonensis; assay: Antileishmanial activity against intracellular Leishmania amazonensis MHOM/BR/77/LTB 0016 amastigotes infected in BALB/c mouse peritoneal macrophage assessed as reduced parasite growth incubated for 72 hrs by PANOTIC staining based assay; assay type: functional, organism-based; details: MHOM/BR/77/LTB 0016, Peritoneal macrophage
Procedure, shortened: (§2)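 Values are averages of three independent experiments run in triplicate ± standard error.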

[5] = tested on: Leishmania infantum; assay: Antileishmanial activity against intracellular Leishmania infantum MHOM/MA/67/ITMAP-263 amastigotes infected in BALB/c mouse peritoneal macrophage assessed as reduced parasite growth incubated for 72 hrs by PANOTIC staining based assay; assay type: functional, organism-based; details: MHOM/MA/67/ITMAP-263, Peritoneal macrophage; procedure, shortened: as §2
[6] = tested on: Leishmania donovani; assay: Selectivity index, ratio of IC50 for antileishmanial activity against wild type Leishmania donovani promastigotes to IC50 for antileishmanial activity against Leishmania donovani LdBOB derived from MHOM/SD/62/1 S-CL2D promastigotes overexpressing NTR2; assay type: functional
[7] = Selectivity index, ratio of CC50 for cytotoxicity against BALB/c mouse peritoneal macrophages assessed as reduction in cell viability incubated for 72 hrs by resazurin dye based fluorescence assay to IC50 for antileishmanial activity against intracellular Leishmania amazonensis MHOM/BR/77/LTB 0016 amastigotes infected in BALB/c mouse peritoneal macrophage; assay type: toxicity; details: read-out: Selectivity Index
Procedure, shortened: (§3)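 CC50 values are means of three independent experiments, each in triplicate, ± standard error; selectivity index taken as macrophage CC50 divided by intracellular amastigote EC50.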

[8] = tested on: Leishmania amazonensis; assay: Antileishmanial activity against Leishmania amazonensis MHOM/BR/77/LTB 0016 promastigotes assessed as inhibition of parasite growth incubated for 72 hrs by resazurin dye based assay; assay type: functional, organism-based; details: MHOM/BR/77/LTB 0016, 72 h; procedure, shortened: as §2
[9] = Selectivity index, ratio of CC50 for cytotoxicity against BALB/c mouse peritoneal macrophages assessed as reduction in cell viability incubated for 72 hrs by resazurin dye based fluorescence assay to IC50 for antileishmanial activity against intracellular Leishmania infantum MHOM/MA/67/ITMAP-263 amastigotes infected in BALB/c mouse peritoneal macrophage; assay type: toxicity; details: read-out: Selectivity Index; procedure, shortened: as §3
[10] = tested on: Leishmania infantum; assay: Antileishmanial activity against Leishmania infantum MHOM/MA/67/ITMAP-263 promastigotes assessed as inhibition of parasite growth incubated for 72 hrs by resazurin dye based assay; assay type: functional, organism-based; details: MHOM/MA/67/ITMAP-263, 72 h; procedure, shortened: as §2
[11] = tested on: Leishmania amazonensis; assay: Induction of ROS production in Leishmania amazonensis promastigotes measured by H2DCFDA probe based fluorescence analysis; assay type: functional; details: time hrs <=4
Procedure, shortened: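 L. amazonensis promastigotes exposed to compounds at concentrations based on the anti-promastigote EC50, with ROS followed kinetically over 4 h using H2DCFDA fluorescence; means ± SD, n=3.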

[12] = tested on: Leishmania donovani; assay: Selectivity index, ratio of IC50 for antileishmanial activity against wild type Leishmania donovani promastigotes to IC50 for antileishmanial activity against Leishmania donovani LdBOB derived from MHOM/SD/62/1 S-CL2D promastigotes overexpressing NTR1; assay type: functional
[13] = tested on: Peritoneal macrophage; assay: Induction of ROS production in mouse peritoneal macrophages at EC50 concentration measured upto 4 hrs by H2DCFDA probe based fluorescence analysis; assay type: functional, cell-based; details: time hrs <=4
Procedure, shortened: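 Murine peritoneal macrophages incubated 4 h with 0.5×, 1× and 2× EC50 of compounds (concentrations taken from the anti-promastigote assay); ROS quantified with H2DCFDA; means ± SD, n=3.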

[14] = Electrochemical behavior of the compound in aprotic medium assessed as redox potential using glassy carbon electrode by cyclic voltammetry analysis; assay type: physicochemical
[15] = Cytotoxicity against BALB/c mouse peritoneal macrophages assessed as reduction in cell viability incubated for 72 hrs by resazurin dye based fluorescence assay; set-up: species or system Peritoneal macrophage; procedure, shortened: as §3
[16] = tested on: Leishmania infantum; assay: Antileishmanial activity in Leishmania infantum promastigotes intraperitoneally infected in BALB/c mouse assessed as reduced parasite load in spleen at 50 mg/kg, po twice a day followed by omeprazole administration 1 hr prior to test compound administration for 5 consecutive days relative to control; assay type: functional; set-up: scale not given: the % may be the effect or the level left; details: time 5 day
Procedure, shortened: (§4)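 BALB/c mice (n=5) infected intraperitoneally with 1 × 10^8 L. infantum promastigotes; treatment began seven days post-infection. Oral omeprazole 10mg given 1 h before each oral dose of test compound (25, 50, 100 mg/kg) every 12 h for five consecutive days. Controls received vehicle or miltefosine 22mg/kg twice daily. Spleen and liver parasite load estimated by limiting dilution.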

[17] = tested on: Leishmania infantum; assay: Antileishmanial activity in Leishmania infantum promastigotes intraperitoneally infected in BALB/c mouse assessed as reduced parasite load in spleen at 100 mg/kg, po twice a day followed by omeprazole administration 1 hr prior to test compound administration for 5 consecutive days relative to control; assay type: functional; set-up: scale not given: the % may be the effect or the level left; details: time 5 day; procedure, shortened: as §4
[18] = Stability in pooled mouse plasma at pH 7.4 assessed as parent compound remaining incubated for 240 mins by LC/MS/MS analysis; assay type: ADME, cell-free; details: pH 7.4, 4 h
[19] = Metabolic stability in human liver S9 fraction assessed as drug recovery at pH 7.4 in the presence of NADPH cofactor measured upto 60 mins by LC/MS/MS analysis; assay type: ADME, subcellular; details: s9, pH 7.4, 1 h
[20] = Chemical stability of the compound assessed as degradation product at pH 7 measured after 240 mins; assay type: physicochemical; details: buffer, pH 7, 4 h
[21] = Chemical stability of the compound assessed as degradation product at pH 2 measured after 240 mins; assay type: physicochemical; details: buffer, pH 2, 4 h
[22] = tested on: Leishmania infantum; assay: Antileishmanial activity in Leishmania infantum promastigotes intraperitoneally infected in BALB/c mouse assessed as reduced parasite load in liver at 25 to 100 mg/kg, po twice a day followed by omeprazole administration 1 hr prior to test compound administration for 5 consecutive days relative to control; assay type: functional; set-up: scale not given: the % may be the effect or the level left; details: dose 25-100 mg/kg, time 5 day; procedure, shortened: as §4
[23] = Aqueous solubility of the compound at pH 7.4 measured after 24 hrs by UHPLC-HRMS analysis; assay type: physicochemical; details: buffer

Row | Structure (SMILES) | IC50 [1] [nM] | IC50 [2] [nM] | IC50 [3] [nM] | IC50 [4] [nM] | Ratio IC50 [6] | selectivity ratio at 72 h [7] | IC50 [8] [nM] | IC50 [10] [nM] | Ratio IC50 [12] | Activity [14] [V] | CC50 at 72 h [15] [nM] | also measured
1 | CC(C)(C)/[N+]([O-])=C/c1ccc([N+](=O)[O-])o1 | 40 | 50 | 870 | 2760 | 21 | 39 | 1990 | 360 | 17 | -0.67 | 108000 | IC50 [5]: 19 nM; selectivity ratio at 72 h [9]: 5670; Activity [11]: inactive; Activity [13]: inactive
2 | CCCCCCCCCCCCCCCCOP(=O)([O-])OCC[N+](C)(C)C [MILTEFOSINE] |  |  |  | 3400 |  | 28 | 7010 | 9810 |  |  | 96500 | IC50 [5]: 500 nM; selectivity ratio at 72 h [9]: 193
3 | C[C@]1(COc2ccc(N3CCC(Oc4ccc(OC(F)(F)F)cc4)CC3)cc2)Cn2cc([N+](=O)[O-])nc2O1 [DELAMANID] | 0.12 |  | 1.5 |  | 12.5 |  |  |  |  |  |  | 
4 | CC1CS(=O)(=O)CCN1/N=C/c1ccc([N+](=O)[O-])o1 (configuration not stated) [NIFURTIMOX] |  | 110 | 1890 |  |  |  |  |  | 17 |  |  | 
5 | O=Cc1ccc([N+](=O)[O-])o1 |  |  |  | > 57900 |  | < 0.5 | 25200 | 25700 |  | -0.38 | 27800 | 
6 | O=[N+]([O-])c1ccc(/C=[N+](\[O-])Cc2ccccc2)s1 | 760 | 300 | 410 | 5420 | 0.53 | 3.4 | 1500 | 1510 | 1.3 |  | 18500 | IC50 [5]: 7180 nM; selectivity ratio at 72 h [9]: 2.6
7 | C/[N+]([O-])=C/c1ccc([N+](=O)[O-])s1 | 250 | 240 | 1120 | 3810 | 4.5 | 6 | 9720 | 3450 | 4.6 | -0.61 | 24200 | Activity [11]: inactive; Activity [13]: inactive
8 | C/[N+]([O-])=C/c1ccco1 |  |  |  |  |  |  | > 100000 | > 100000 |  |  | > 100000 | 
9 | C/[N+]([O-])=C/c1ccc([N+](=O)[O-])o1 | 190 | 30 | 1160 | 1070 | 6.1 | 47 | 9370 | 880 | 38 | -0.62 | 49900 | Activity [16]: 76.6%; IC50 [5]: 170 nM; Activity [17]: 95%; Stabilty [18]: Stable; Stabilty [19]: Stable; Drug degradation [20]: > 25%; selectivity ratio at 72 h [9]: 295; Drug degradation [21]: 40%; Activity [11]: inactive; Activity [22]: >75%; Activity [13]: inactive; solubility at 24 h [23]: > 10 µM
10 | O=Cc1cccs1 [2-THIOPHENENECARBOXALDEHYDE] |  |  |  |  |  |  | > 100000 | > 100000 |  |  |  | 
11 | O=Cc1ccc([N+](=O)[O-])cc1 |  |  |  |  |  |  | > 100000 | > 100000 |  | -0.58 |  | 
12 | C/[N+]([O-])=C\c1ccc([N+](=O)[O-])cc1 |  |  |  |  |  |  | > 100000 | > 100000 |  | -0.68 | > 100000 | 
13 | O=Cc1ccc([N+](=O)[O-])s1 |  |  |  | > 11500 |  | < 0.5 | 5110 | 1390 |  |  | 6250 | 
14 | O=[N+]([O-])c1ccc(/C=[N+](\[O-])Cc2ccccc2)o1 | 1330 | 1220 | 990 | 2040 | 0.74 | 15.6 | 210 | 220 | 0.81 |  | 31900 | IC50 [5]: 4490 nM; selectivity ratio at 72 h [9]: 5.7
15 | C/[N+]([O-])=C/c1cccs1 |  |  |  |  |  |  | > 100000 | > 100000 |  |  | > 100000 | 
16 | CC(C)(C)/[N+]([O-])=C/c1ccc([N+](=O)[O-])s1 | 310 | 270 | 4550 |  | 18 |  | 11300 | 13300 | 17 | -0.64 | 29800 | Activity [11]: inactive; Activity [13]: inactive
17 | O=Cc1ccco1 [FURFURAL] |  |  |  |  |  |  | > 100000 | > 100000 |  |  |  | 
